Results collected from several papers.
Values after ≈ are worked out from the molar mass of the structure shown.

CC(C)(C)c1cc(NC(=O)Nc2ccc(-c3cn4c(n3)sc3cc(OCCN5CCOCC5)ccc34)cc2)no1  GI50 (HCC827; cell growth or viability; 72 h): > 10 µM
OC(Cn1cncn1)(Cn1cncn1)c1ccc(F)cc1F  MIC80 (Nakaseomyces glabratus; microbial growth, broth dilution): 8 µg/mL (≈ 26.1 µM)
COc1cc(C2=CCCc3c2ccc(OC)c3OC(C)c2cnc([N+](=O)[O-])n2C)cc(OC)c1OC (centres unmarked)  IC50 (tubulin polymerisation, inhibitor; 20 min): > 20 µM
CCCCC(=O)Nc1ccc(-c2ccc3ncn(CCC(C)C)c(=O)c3c2)cn1  IC50 (HCC827; cell growth or viability, CCK-8; 72 h): 0.55 µM
COc1cc(C2=CCCCc3c2ccc(OC)c3OCc2cnc([N+](=O)[O-])n2C)cc(OC)c1OC  IC50 (tubulin polymerisation, inhibitor; 20 min): > 20 µM
O=C(Nc1ccc(C(F)(F)F)cc1)c1ccc(COC(Cn2ccnc2)c2ccc(Cl)cc2Cl)cc1 (centres unmarked)  MIC80 (Nakaseomyces glabratus; microbial growth, broth dilution): 0.125 µg/mL (≈ 0.234 µM)
COc1cc(C2=CCCc3c2ccc(OC)c3OCc2ccc([N+](=O)[O-])s2)cc(OC)c1OC  IC50 (tubulin polymerisation, inhibitor; 20 min): > 20 µM
Cc1nc(Nc2ncc(C(=O)Nc3c(C)cccc3Cl)s2)cc(N2CC[C@H](O)C2)n1  inhibition (Daudi; cell growth or viability, ATP luminescence; 10 µM, 72 h): 75%
CCc1nc(C(N)=O)c(Nc2ccc(N3CCC(N4CCN(C)CC4)CC3)c(OC)c2)nc1NC1CCOCC1  GI50 (HCC827; cell growth or viability; 72 h): 0.283 µM
CCCCn1cnc2ccc(-c3ccc(NC(=O)NC(C)(C)C)nc3)cc2c1=O  IC50 (HCC827; cell growth or viability, CCK-8; 72 h): 3.97 µM
O=C(Nc1cccc(Cl)c1)c1ccc(COC(Cn2ccnc2)c2ccc(Cl)cc2Cl)cc1 (centres unmarked)  MIC80 (Nakaseomyces glabratus; microbial growth, broth dilution): 0.25 µg/mL (≈ 0.499 µM)
COc1cc(C2=CCCc3c2ccc(OC)c3OCc2cnc([N+](=O)[O-])n2C)cc(OC)c1OC  IC50 (tubulin polymerisation, inhibitor; 20 min): > 20 µM
O=C(Nc1ccccc1)c1ccc(COC(Cn2ccnc2)c2ccc(Cl)cc2Cl)cc1 (centres unmarked)  MIC80 (Nakaseomyces glabratus; microbial growth, broth dilution): 0.25 µg/mL (≈ 0.536 µM)
Cc1n[nH]c2ccc3nc(-c4ccc(C(=O)NCCN(C)C)cc4F)c4c(c3c12)CCCCC4  GI50 (HCC827; cell growth or viability; 72 h): 4.87 µM
